Measurements published in PMC2655349 (Nuclear medicine and biology, 2009).
Read-outs that look alike come from different tables or passages of the source.

Key:
[1] = radiopharmaceutical biodistribution in rats following intravenous injection; assay type: in vivo, rat; conditions: male rats, i.v.; for Percentage of Injected Dose per Organ, Blood: blood assumed 7% of body mass
Method in brief: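 67Ga-labelled chelate prepared with ligand in ethanol containing acetylacetone at 70°C for 20 min, diluted with saline to 5–10% ethanol, filtered, purity checked by C18 TLC. Given 1–5 μCi (0.037–0.185 MBq) via femoral vein to ether-anaesthetised male Sprague-Dawley rats. Organs sampled at 1 min and 2 h. Data given as %ID/organ and %ID/g wet tissue; blood taken as 7% and muscle as 42% of body mass.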

[2] = rats, ref [11], cited from earlier work
[3] = 60-minutes rather than 120-minutes post-injection
[4] = 1 min, based on % injected dose per gram

Row | SMILES | Percentage of Injected Dose per Organ, Brain ([1]; 1 min post-injection) | Percentage of Injected Dose per Organ, Heart ([1]; 1 min post-injection) | Percentage of Injected Dose per Organ, Kidney (1) ([1]; 1 min post-injection) | Percentage of Injected Dose per Organ, Liver ([1]; 1 min post-injection) | Percentage of Injected Dose per Organ, Lungs ([1]; 1 min post-injection) | Percentage of Injected Dose per Organ, Spleen ([1]; 1 min post-injection) | Percentage of Injected Dose per Organ, Blood ([1]; 1 min post-injection) | Percentage of Injected Dose per Organ, Brain ([1]; 120 min post-injection) | Percentage of Injected Dose per Organ, Heart ([1]; 120 min post-injection) | Percentage of Injected Dose per Organ, Kidney (1) ([1]; 120 min post-injection) | Percentage of Injected Dose per Organ, Lungs ([1]; 120 min post-injection) | Percentage of Injected Dose per Organ, Spleen ([1]; 120 min post-injection) | Percentage of Injected Dose per Organ, Blood ([1]; 120 min post-injection) | Heart/Blood ratio [2, 3] | Heart/Liver ratio [2, 3] | Heart/Lung ratio [2, 3] | Heart/Blood ratio [2, 4] | Heart/Liver ratio [2, 4] | Heart/Lung ratio [2, 4]
1 | [86Rb+].[Cl-] [[^86Rb]RbCl, [^86Rb]rubidium chloride] | 0.08 ± 0.01 Percentage of Injected Dose per Organ | 2.86 ± 0.38 Percentage of Injected Dose per Organ | 6.7 ± 1.1 Percentage of Injected Dose per Organ | 5.4 ± 0.8 Percentage of Injected Dose per Organ | 2.0 ± 0.3 Percentage of Injected Dose per Organ | 0.32 ± 0.08 Percentage of Injected Dose per Organ | 3.61 ± 0.28 Percentage of Injected Dose per Organ | 0.12 ± 0.01 Percentage of Injected Dose per Organ | 0.69 ± 0.02 Percentage of Injected Dose per Organ | 1.01 ± 0.04 Percentage of Injected Dose per Organ | 1.11 ± 0.01 Percentage of Injected Dose per Organ | 0.71 ± 0.13 Percentage of Injected Dose per Organ | 1.43 ± 0.08 Percentage of Injected Dose per Organ | – | – | – | – | – | –
2 | [C-]#[N+]CC(C)(C)OC.[C-]#[N+]CC(C)(C)OC.[C-]#[N+]CC(C)(C)OC.[C-]#[N+]CC(C)(C)OC.[C-]#[N+]CC(C)(C)OC.[C-]#[N+]CC(C)(C)OC.[Tc] [[^99mTc]Tc-Sestamibi^1+, [^99mTc]Tc-sestamibi] | – | – | – | – | – | – | – | – | – | – | – | – | – | 208 ± 25 | 5.3 ± 1.7 | 6.5 ± 1.7 | 11.1 ± 0.2 | 1.7 ± 0.1 | 1.3 ± 0.2
